pEC50, pKi: −log10 of the molar value.
Assays:
Melanocortin receptor 4 [1] = biological target: T1, Melanocortin receptor 4 (Homo sapiens, UniProt P32245); experiment: Agonist activity against human Melanocortin 4 receptor at 10 uM
Melanocortin receptor 3 [2] = biological target: T2, Melanocortin receptor 3 (Homo sapiens, UniProt P41968); experiment: Intracellular cAMP accumulation in human Melanocortin 3 receptor functional assay.
Melanocortin receptor 3 [3] = biological target: T2, Melanocortin receptor 3; experiment: Binding affinity against human Melanocortin 3 receptor by gamma-MCH displacement.
Procedure, shortened: (§1)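 Competition binding on intact HEK293 cells stably expressing the human receptor, seeded 50000 cells/well 48 h earlier. Lysates were gamma-counted. Ki came from competition curves; mean of duplicate experiments in triplicate.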

Melanocortin receptor 5 [4] = biological target: T3, Melanocortin receptor 5 (Homo sapiens, UniProt P33032); experiment: Intracellular cAMP accumulation in human Melanocortin 5 receptor functional assay.
T3 sequence (P33032 whole entry): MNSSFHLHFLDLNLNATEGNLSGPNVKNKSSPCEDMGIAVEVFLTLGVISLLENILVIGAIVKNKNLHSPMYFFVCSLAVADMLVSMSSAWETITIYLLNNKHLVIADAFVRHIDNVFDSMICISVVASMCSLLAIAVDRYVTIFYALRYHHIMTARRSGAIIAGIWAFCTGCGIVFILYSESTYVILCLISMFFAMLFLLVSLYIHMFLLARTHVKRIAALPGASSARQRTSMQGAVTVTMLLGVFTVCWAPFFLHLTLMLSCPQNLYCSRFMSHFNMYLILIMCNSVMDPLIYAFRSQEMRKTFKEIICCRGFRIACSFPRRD

Melanocortin receptor 5 [5] = biological target: T3, Melanocortin receptor 5; experiment: Agonist activity against human Melanocortin 5 receptor at 10 uM
Melanocortin receptor 4 [6] = biological target: T1, Melanocortin receptor 4; experiment: Binding affinity against Melanocortin 4 receptor by gamma-MCH displacement.
Procedure, shortened: as §1

Melanocortin receptor 5 [7] = biological target: T3, Melanocortin receptor 5; experiment: Binding affinity against human Melanocortin 5 receptor by gamma-MCH displacement.
Procedure, shortened: as §1

Melanocortin receptor 4 [8] = biological target: T1, Melanocortin receptor 4; experiment: Intracellular cAMP accumulation in Melanocortin 4 receptor functional assay.
Melanocortin receptor 3 [9] = biological target: T2, Melanocortin receptor 3; experiment: Agonist activity against human Melanocortin 3 receptor at 10 uM

T1 sequence (P32245 whole entry): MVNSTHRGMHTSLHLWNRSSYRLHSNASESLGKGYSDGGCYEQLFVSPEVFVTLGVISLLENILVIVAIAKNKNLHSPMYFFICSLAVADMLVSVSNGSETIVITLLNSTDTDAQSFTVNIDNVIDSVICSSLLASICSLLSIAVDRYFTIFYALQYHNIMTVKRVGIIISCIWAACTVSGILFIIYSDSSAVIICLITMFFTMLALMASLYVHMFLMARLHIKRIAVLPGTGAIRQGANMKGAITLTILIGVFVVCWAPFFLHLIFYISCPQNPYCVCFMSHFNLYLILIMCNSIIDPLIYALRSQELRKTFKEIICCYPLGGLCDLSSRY
T2 sequence (P41968 whole entry): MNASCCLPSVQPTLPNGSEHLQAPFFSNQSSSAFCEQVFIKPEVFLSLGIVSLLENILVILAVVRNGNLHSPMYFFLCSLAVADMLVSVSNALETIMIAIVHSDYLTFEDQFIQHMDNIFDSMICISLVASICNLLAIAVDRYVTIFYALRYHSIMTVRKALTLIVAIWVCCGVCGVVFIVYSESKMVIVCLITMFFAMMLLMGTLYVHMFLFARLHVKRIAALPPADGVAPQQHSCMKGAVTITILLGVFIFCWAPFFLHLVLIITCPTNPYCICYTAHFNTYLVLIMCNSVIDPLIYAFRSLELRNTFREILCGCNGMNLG

Activity (Melanocortin receptor 4 [1]) | pEC50 (Melanocortin receptor 3 [2]) | pKi (Melanocortin receptor 3 [3]) | pEC50 (Melanocortin receptor 5 [4]) | Activity (Melanocortin receptor 5 [5]) | pKi (Melanocortin receptor 4 [6]) | pKi (Melanocortin receptor 5 [7]) | pEC50 (Melanocortin receptor 4 [8]) | Activity (Melanocortin receptor 3 [9]) | Compound
80% | 6.82 | 5.85 | 6.68 | 40% | 5.89 | 5.48 | 7.28 | 40% | CCCC[C@H](NC(=O)[C@@H](NC(=O)[C@@H](N)Cc1ccc(O)cc1)C(C)C)C(=O)NCC(=O)N[C@@](C)(Cc1ccccc1)C(=O)N[C@@H](Cc1ccccc1)C(=O)N[C@@H](CCCN=C(N)N)C(=O)N[C@H](Cc1ccc2ccccc2c1)C(=O)N[C@@H](CC(=O)O)C(=O)N[C@@H](CCCN=C(N)N)C(=O)N[C@@H](Cc1ccccc1)C(=O)NCC(N)=O
100% | – | – | – | 100% | – | – | – | 100% | CCCC[C@H](NC(=O)[C@@H](NC(=O)[C@@H](N)Cc1ccc(O)cc1)C(C)C)C(=O)N[C@H]1CC(=O)NCCCC[C@H](C(=O)N[C@@H](CCCN=C(N)N)C(=O)N[C@@H](Cc2ccccc2)C(=O)NCC(N)=O)NC(=O)[C@@H](Cc2c[nH]c3ccccc23)NC(=O)[C@H](CCCN=C(N)N)NC(=O)[C@@H](Cc2ccccc2)NC(=O)[C@H](Cc2c[nH]cn2)NC1=O

Reference: ChEMBL document CHEMBL1144940 (J Med Chem, 2003)
